# Measurements collected from several papers.
# Lines come from different studies, so protocols differ. pKi: −log10 of the molar value.
# Target: Adenosine receptor A2a (ADORA2A, Homo sapiens, UniProt P29274)
# Observed: ligand displacement
# Technique: radioligand
Structure (SMILES),notes,pKi
Nc1nc(-c2ccccc2Cl)nn1C(=O)CCc1ccccc1,cell membranes,6.20
c1coc(-c2nc3cc(NCCN4CCCCC4)ccc3o2)c1,cell membranes,4.96
CCCCCCN1CCCn2c1nc1c2c(=O)n(C)c(=O)n1C,cell membranes,5.68
CCNC(=O)C1OC(n2cnc3c(N)nc(NN=CC4CCC=CO4)nc32)C(O)C1O (centres unmarked),,7.63
CNC(=O)[C@@]12C[C@@H]1[C@@H](n1cnc3c(NCc4cccc(C#CCCCCCc5cn(-c6ccc(F)c(N)c6)nn5)c4)nc(Cl)nc31)[C@H](O)[C@@H]2O,cell membranes,6.26
OC[C@@]12C[C@@H]1[C@@H](n1cnc3c(N[C@@H](C4CCC4)C4CC4)nc(I)nc31)[C@H](O)[C@@H]2O,,5.51
C=CN1CCCn2c1nc1c2c(=O)n(C)c(=O)n1C,cell membranes,< 5.00
CNC(=O)[C@@]12C[C@@H]1[C@@H](n1cnc3c(NCc4cn(-c5ccc(C(=O)NCCCF)cc5)nn4)nc(Cl)nc31)[C@H](O)[C@@H]2O,cell membranes,5.74
c1coc(-c2nc3cc(CCN4CCCCC4)ccc3o2)c1,cell membranes,5.15
Nc1nc(-c2ccccc2)nn1C(=O)CCc1ccccc1,cell membranes,5.70
Nc1nc(I)nc2c1ncn2[C@H]1[C@H](O)[C@H](O)[C@]2(CCl)C[C@H]12,,5.27
